Assay: Inhibition of aminoglycoside 6'-N-acetyltransferase Ib (unknown origin)-mediated acetylation expressed in Escherichia coli using 3 to 18 uM kanamycin A and 100 uM acetyl CoA as substrate preincubated for 10 mins followed by enzyme addition by spectrophotometric analysis
In short: (§1)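 Enzyme partially purified on DEAE from arabinose-induced E. coli, in 20 mM Tris pH 7.5 with 0.2 mM DTNB and 10% DMSO. Inhibitor at a range of concentrations, kanamycin A 3–18 μM, acetyl CoA 100 μM. 10 min room-temperature preincubation before enzyme. CoA-SH release read at 412 nm. Ki from initial velocities by nonlinear regression, in triplicate.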

Row | SMILES | Ki [µM]
1 | Cc1ccc(N2C(=O)NC(=O)/C(=C\c3ccccc3OCc3ccc(C(=O)O)cc3)C2=O)cc1 | 157
2 | Cc1cccc(N2C(=O)/C(=C/c3ccc(OCc4cccc(C(=O)O)c4)cc3)C(=O)NC2=S)c1 | 84
3 | CCc1ccc(N2C(=O)NC(=O)/C(=C\c3ccccc3OCc3ccc(C(=O)O)cc3)C2=O)cc1 | 139

Assay: Inhibition of aminoglycoside 6'-N-acetyltransferase Ib (unknown origin)-mediated acetylation expressed in Escherichia coli using kanamycin A and acetyl CoA as substrate at 100 uM preincubated for 10 mins followed by enzyme addition by spectrophotometric analysis relative to control
In short: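 Enzyme: thioredoxin-fused AAC(6′)-Ib, arabinose-induced in E. coli, partially purified by DEAE ion exchange. Reaction: 20 mM Tris pH 7.5, 0.2 mM DTNB, 50 μM acetyl CoA, 18 μM kanamycin A, compound at 100 μM in 10% DMSO. Mix held 10 min at room temperature before enzyme added. CoA–SH release read at 412 nm. Percent inhibition from initial velocities versus no-compound reactions; mean of three experiments.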

Row | SMILES | inhibition [%]
4 | O=C1C(=Cc2ccc(-c3ccccc3Cl)o2)C(=O)N(c2ccccc2)C(=S)N1c1ccccc1 | 0
5 | CC[C@H](C1=NN2C(=N)/C(=C\c3ccc(-c4cccc(C(=O)O)c4)o3)C(=O)N=C2S1)c1ccccc1 | 0
6 | O=C1C(=Cc2ccco2)C(=O)N(c2ccccc2)C(=S)N1c1ccccc1 | 0
7 | O=C(c1ccc2nc(C3CC3)oc2c1)N1CCC(CCc2ccccc2)CC1 | 0
8 | Cc1ccc(N2C(=O)C[C@@H](N3CCN(c4nc5ccccc5s4)CC3)C2=O)c(C)c1 | 0
9 | O=C1NC(=S)N(c2ccccc2)C(=O)/C1=C/c1ccc(OCc2ccccc2)cc1 | 0
10 | Cc1cccc(C)c1NC(=O)C(Cc1c[nH]c2ccccc12)NC(=O)Oc1ccccc1 (configuration not stated) | 0
11 | COc1cc(/C=C2\C(=O)NC(=S)N(c3ccccc3)C2=O)ccc1OCc1ccc(C(=O)O)cc1 | 0
12 | O=C(Nc1ccc2c(c1)C(=O)c1ccccc1C2=O)c1cccc([N+](=O)[O-])c1 | 0
13 | O=C(OCc1ccc(S(=O)(=O)c2ccccc2)cc1)c1ccc2c(c1)-c1ccccc1C2=O | 0
14 | O=c1oc2ccc(Br)cc2cc1C1=Nn2c(nc3ccccc3c2=O)SC1 | 0
15 | Cc1ccc(NC(=O)COc2ccc3c4c(c(=O)oc3c2)CCCCC4)cc1 | 0
16 | Cc1ccc(N2C(=O)NC(=O)/C(=C\c3ccccc3OCc3ccc(C(=O)O)cc3)C2=O)cc1 | 30
17 | Cc1ccc2nc(-c3ccc(Cl)c(NC(=S)NC(=O)c4ccccc4C)c3)oc2c1 | 0
18 | Cc1ccc(C(=O)O)cc1NC(=S)NC(=O)c1cccc2c(Br)cccc12 | 0
19 | O=C1NC(=O)N(c2ccc(F)cc2)C(=O)/C1=C/c1cc(Cl)ccc1OCc1ccc(C(=O)O)cc1 | 0
20 | O=C(c1cccc([N+](=O)[O-])c1)c1ccc2c(c1)C(=O)N(c1cccc(-c3nc4ccccc4o3)c1)C2=O | 0
21 | Cn1c(SCC(=O)Nc2cccc3ccccc23)nnc1-c1ccc(F)cc1 | 0
22 | CC(C)(C)NC(=O)c1cccc(NC(=O)c2ccc3c(c2)C(=O)N(Cc2ccncc2)C3=O)c1 | 0
23 | Cc1nn(Cc2ccc(F)cc2)c(C)c1NC(=O)c1cc(-c2ccc(F)cc2)on1 | 0
24 | O=C1C[C@H](c2ccc3cccc(O)c3n2)c2ccc(N3CCOC3=O)cc2N1 | 0

Row | SMILES | inhibition [%]
25 | CCc1ccc(-c2nc3ccccc3c(C(=O)Nc3ccc(C(=O)N4CCCC4)cc3)c2C)cc1 | 0
26 | Cc1cccc(C)c1NC(=O)COc1ccc2c3c(c(=O)oc2c1)CCCCC3 | 0
27 | CCc1cc(Br)ccc1N1C(=O)[C@H]2C3c4ccccc4C(c4ccccc43)[C@@H]2C1=O | 0
28 | O=C(O)c1ccc2c(c1Nc1cccc3c1C(=O)c1ccccc1C3=O)C(=O)c1ccccc1C2=O | 0
29 | Cn1c(COc2nnc(-c3ccccc3)c3ccccc23)nc2ccccc21 | 0
30 | O=c1[nH]c(-c2cccc(OCc3ccccc3)c2)nc2sc3c(c12)CCCC3 | 0
31 | Cc1ncc(CNC2CCCc3nc(-c4ccccc4)ncc32)n1C (configuration not stated) | 0
32 | Cc1ccc(NC(=O)c2ccccc2N2C(=O)[C@@H]3[C@@H]4C=C[C@@H]([C@H]5C[C@@H]45)[C@@H]3C2=O)cc1C | 0
33 | Cc1ccc(-c2nnn(CC(=O)Nc3ccc4c(c3)OCCO4)n2)cc1 | 0
34 | Cc1ccnc(Nc2nc(-c3ccc4ccccc4c3)cs2)c1 | 0
35 | O=C(c1ccc2c3c(cccc13)CC2)[C@H]1CCCN(C(=O)c2cn3ccccc3n2)C1 | 0
36 | Cc1ccc(N2C(=O)NC(=O)/C(=C\c3ccc(-c4ccccc4C(=O)O)o3)C2=O)cc1 | 0
37 | O=C(CSc1nc2ccccc2c(=O)n1Cc1ccccc1)c1cc2ccccc2o1 | 0
38 | Cc1cccc(N2C(=O)/C(=C/c3ccc(OCc4cccc(C(=O)O)c4)cc3)C(=O)NC2=S)c1 | 33
39 | NC(=O)c1c(NC(=O)c2cc(-c3ccc4c(c3)OCO4)nc3ccccc23)sc2c1CCCCCC2 | 0
40 | O=C1C(=Cc2ccco2)C(=O)N(c2ccccc2)C(=O)N1c1ccccc1 | 0
41 | Cc1ccc(S(=O)(=O)Nc2cc3c(c4ccccc24)O[C@]2(C3)N(C)c3ccccc3C2(C)C)c(C)c1 | 0
42 | O=C(NC(=S)Nc1nc(-c2cccc3ccccc23)cs1)c1ccc2c(c1)OCCO2 | 0
43 | Cc1ccc2nc(NC(=S)NC(=O)c3oc4ccccc4c3C)sc2c1 | 0
44 | CCc1ccc(N2C(=O)NC(=O)/C(=C\c3ccccc3OCc3ccc(C(=O)O)cc3)C2=O)cc1 | 30
45 | c1ccc2oc(-c3nn4c(-c5ccncc5)nnc4s3)cc2c1 | 0

Row | SMILES | inhibition [%]
46 | O=C(Nc1nccs1)c1cccc(N2C(=O)c3cccc4c([N+](=O)[O-])ccc(c34)C2=O)c1 | 0
47 | O=C(/C=C/c1cccc2ccccc12)N1CCN(CCN2C(=O)c3cccc4cccc(c34)C2=O)CC1 | 0
48 | Brc1ccc2nc(Nc3cccc4ccccc34)nc(-c3ccccc3)c2c1 | 0
49 | Cc1ccc(C(=O)COc2cccc(N3C(=O)[C@@H]4[C@H]5CC[C@H](C5)[C@@H]4C3=O)c2)cc1C | 0
50 | O=C1C(=Cc2ccc(-c3ccc(Cl)cc3[N+](=O)[O-])o2)C(=O)N(c2ccccc2)C(=S)N1c1ccccc1 | 0
51 | Cc1ccc(-c2csc(NC(=S)NC(=O)c3ccccc3Br)n2)cc1 | 0
52 | O=C1[C@@H]2[C@H](C(=O)N1/N=C/c1ccccc1OCc1ccc(Cl)cc1)[C@@H]1C=C[C@H]2C1 | 12
53 | O=C(Nc1ccccc1)c1ccccc1/N=C/c1ccc(/C=N/c2ccccc2C(=O)Nc2ccccc2)cc1 | 0
54 | Cc1ccc2nc(C)cc(C(=O)OCC(=O)c3ccc(-c4ccccc4)cc3)c2c1 | 0
55 | S=C(N/N=C1/CCCc2c1[nH]c1ccc(C3CCCCC3)cc21)Nc1ccccc1 | 0
56 | O=C(c1cc(-c2ccccc2Cl)nc2ccccc12)N1CCN(Cc2ccc3c(c2)OCO3)CC1 | 0
57 | Cc1ccc2c(c1)CCCN2C(=O)c1cc(-c2ccc3c(c2)OCO3)nc2ccccc12 | 10
58 | Cc1cc(C)c2nc(Nc3nc(C)cc(-c4ccccc4)n3)nc(C)c2c1 | 0
59 | O=C(NC(=S)Nc1ccc2c3c(oc2c1)CCCC3)c1ccc2c(c1)OCO2 | 0
60 | Cc1c(C(=O)Nc2ccc3c(c2)Cc2ccccc2-3)cccc1[N+](=O)[O-] | 0
61 | CN1C(=O)c2ccc(NC(=O)[C@H]3CC(=O)N(c4ccccc4)C3)cc2C1=O | 0
62 | COc1cccc(Nc2nc(C3(C)CC4(CC(C)OC4=O)C(=O)O3)cs2)c1 (configuration not stated) | 0
63 | Cc1c(O)cccc1C(=O)N1CCC[C@@H]1c1nc(-c2ccccc2)no1 | 0
64 | O=C(NC1CCCc2c1cnn2-c1ccccc1F)c1ccc(-n2ccnc2)cc1 (configuration not stated) | 15
65 | Cc1ccccc1Nc1nnc(-c2ccc(C(=O)NCCO)cc2)c2ccccc12 | 0
66 | COC(=O)c1ccc(N2C(=O)NC(=O)/C(=C\c3ccccc3OCc3ccc(C(=O)O)cc3)C2=O)cc1 | 0

Row | SMILES | inhibition [%]
67 | O=C(NCc1ccc(-c2nc3ccccc3o2)cc1)c1cccc(-c2cc3ccccc3oc2=O)c1 | 0
68 | O=C1c2cccc3cccc(c23)C(=O)N1CCCc1nc2sc3c(c2c(=O)[nH]1)CCCC3 | 0
69 | O=C(CSc1nnnn1-c1ccccc1)Nc1ccc(-c2ccc([N+](=O)[O-])cc2)cc1 | 0
70 | O=C(c1cc(-c2ccc3c(c2)OCO3)nc2ccccc12)N1CCN(c2ccccc2F)CC1 | 0
71 | O=C1C(=Cc2ccc(-c3ccccc3[N+](=O)[O-])o2)C(=O)N(c2ccccc2)C(=S)N1c1ccccc1 | 0
72 | N#Cc1cccc(Oc2ccc(-c3nc4ccccc4nc3-c3ccccc3)cc2)c1C#N | 0
73 | O=C(Nc1ccccc1N1CCCCC1)c1cccc(-c2cc3ccccc3oc2=O)c1 | 0
74 | Cc1nc(N/N=C/c2ccc(OC(=O)c3cccnc3)cc2)c2c3c(sc2n1)CCCC3 | 0
75 | O=C1NCCN(Cc2cccc(F)c2F)[C@H]1CC(=O)N1CCc2c([nH]c3ccccc23)C1 | 0
76 | O=C1NC(=O)N(c2ccccc2)C(=O)/C1=C/c1cc(Cl)ccc1OCc1ccc(C(=O)O)cc1 | 0
77 | Cc1ccc(-c2cc(C(=O)NCc3ccc(S(N)(=O)=O)cc3)c3ccccc3n2)cc1C | 0
78 | Cc1ccc2nc(N3C(=O)c4cccc5cccc(c45)C3=O)sc2c1 | 0
79 | O=C(Nc1ccc(Oc2cccnc2)cc1)[C@@H]1CCCCN1Cc1ccc2c(c1)CCO2 | 0
80 | Cc1ccc(S(=O)(=O)Nc2c3ccccc3c(O)c3c4c(oc23)CC(C)(C)CC4=O)cc1 | 0
81 | CC(C)(NC(=O)CCn1ccc(=O)[nH]c1=O)c1cccc2ccccc12 | 0
82 | O=C(c1ccc(N2CCCCC2)cc1)N1CCC2c3ccccc3NC2[C@@H]1c1ccccn1 (some centres not stated) | 0
83 | O=C1NC(=O)N(c2ccc3c(c2)OCO3)C(=O)/C1=C/c1ccc(-c2ccc(F)cc2)o1 | 0
84 | COc1ccc(F)cc1C(=O)C1CCCN(C(=O)c2ccc(Cn3cnnn3)cc2)C1 (configuration not stated) | 0

Assay: Inhibition of aminoglycoside 6'-N-acetyltransferase Ib (unknown origin)-mediated acetylation expressed in Escherichia coli using 5 to 72 uM acetyl CoA and 25 uM kanamycin A as substrate preincubated for 10 mins followed by enzyme addition by spectrophotometric analysis
In short: as §1, with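 “concentrations, acetyl CoA 5–72 μM,” for “concentrations,”, “25” for “3–18 μM, acetyl CoA 100”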

Row | SMILES | Ki [µM]
85 | Cc1ccc(N2C(=O)NC(=O)/C(=C\c3ccccc3OCc3ccc(C(=O)O)cc3)C2=O)cc1 | 258
86 | Cc1cccc(N2C(=O)/C(=C/c3ccc(OCc4cccc(C(=O)O)c4)cc3)C(=O)NC2=S)c1 | 97
87 | CCc1ccc(N2C(=O)NC(=O)/C(=C\c3ccccc3OCc3ccc(C(=O)O)cc3)C2=O)cc1 | 181

From ChEMBL document CHEMBL2429829, “Inhibitors of the aminoglycoside 6'-N-acetyltransferase type Ib [AAC(6')-Ib] identified by in silico molecular docking” (Bioorg Med Chem Lett, 2013)
